Results as given in ChEMBL document CHEMBL1275524, “Activities of antifungal agents against yeasts and filamentous fungi: assessment according to the methodology of the European Committee on Antimicrobial Susceptibility Testing” (2008).
In brackets after ≈: the same amount, converted by molar mass.

What was measured:
[1] = Antifungal activity against Rhinocladiella aquaspersa; assay type: functional
Procedure, shortened: (§1)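 Dematiaceous fungi were tested by the EUCAST spore-forming mold reference procedure: flat-bottom microdilution plates, RPMI 1640 plus 2% glucose, inoculum 2 × 105 to 5 × 10^5 CFU/ml. Endpoints were read visually at 24 and 48 h. Polyenes and azoles: 100% growth reduction vs drug-free control. CPF: minimum effective concentration. Run in duplicate and repeated twice.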

Candida albicans = assay: Antifungal activity against Candida albicans by EUCAST method; assay type: functional
Procedure, shortened: (§2)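 Broth microdilution in flat-bottom plates in RPMI 1640 with 2% glucose; inoculum 0.5 × 105 to 2.5 × 10^5 CFU/ml. MICs were read spectrophotometrically at 24 h. AMB endpoint: ≥90% growth reduction vs drug-free control well. Azole and CPF endpoint: 50% reduction in optical density. MFC was taken as the lowest concentration giving 99% killing.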

Nakaseomyces glabratus = assay: Antifungal activity against Candida glabrata by EUCAST method; assay type: functional; procedure, shortened: as §2
Candida parapsilosis = assay: Antifungal activity against Candida parapsilosis by EUCAST method; assay type: functional; settings: Lodderomyces parapsilosis; procedure, shortened: as §2
Pichia kudriavzevii = assay: Antifungal activity against Candida krusei by EUCAST method; assay type: functional; procedure, shortened: as §2
Clavispora lusitaniae = assay: Antifungal activity against Candida lusitaniae by EUCAST method; assay type: functional; procedure, shortened: as §2
Candida tropicalis = assay: Antifungal activity against Candida tropicalis by EUCAST method; assay type: functional; procedure, shortened: as §2
[2] = tested on: Meyerozyma guilliermondii; assay: Antifungal activity against Candida guilliermondii by EUCAST method; assay type: functional; procedure, shortened: as §2
Saccharomyces cerevisiae = assay: Antifungal activity against Saccharomyces cerevisiae by EUCAST method; assay type: functional
Procedure, shortened: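 EUCAST broth microdilution for yeasts in flat-bottom plates, RPMI 1640 with 2% glucose, inoculum 0.5 × 105 to 2.5 × 10^5 CFU/ml. […] MFC is the lowest concentration giving 99% killing.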

[3] = Antifungal activity against Cryptococcus neoformans var. neoformans by EUCAST method; assay type: functional; settings: Cryptococcus deneoformans
Procedure, shortened: (§3)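 EUCAST yeast microdilution, modified for nonfermentative yeasts: plates were sealed and agitated at 350 rpm and 30°C for 48 h.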

Cryptococcus gattii = assay: Antifungal activity against Cryptococcus neoformans var. gattii by EUCAST method; assay type: functional, Cryptococcus bacillisporus; procedure, shortened: as §3
Trichosporon inkin = assay: Antifungal activity against Trichosporon inkin by EUCAST method; assay type: functional
Procedure, shortened: (§4)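 Nonfermentative yeasts were tested by the EUCAST microdilution recommendations with one change: plates were sealed and agitated at 350 rpm and 30°C for 48 h.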

Trichosporon asahii = assay: Antifungal activity against Trichosporon asahii by EUCAST method; assay type: functional; procedure, shortened: as §4
Geotrichum candidum = assay: Antifungal activity against Geotrichum candidum by EUCAST method; assay type: functional
Aspergillus fumigatus = assay: Antifungal activity against Aspergillus fumigatus by EUCAST method; assay type: functional
Aspergillus terreus = assay: Antifungal activity against Aspergillus terreus by EUCAST method; assay type: functional
Aspergillus flavus = assay: Antifungal activity against Aspergillus flavus by EUCAST method; assay type: functional
Aspergillus niger = assay: Antifungal activity against Aspergillus niger by EUCAST method; assay type: functional
Rhizomucor = assay: Antifungal activity against Rhizomucor species by EUCAST method; assay type: functional
Procedure, shortened: (§5)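 Broth microdilution following the EUCAST reference procedure for spore-forming moulds, in flat-bottom plates with RPMI 1640 plus 2% glucose. Inoculum was 2 × 10^5 to 5 × 10^5 CFU/ml. MICs were read visually at 24 and 48 h as 100% growth reduction versus a drug-free control for polyenes and azoles. MEC was used for caspofungin. Tests were run in duplicate and repeated twice.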

Lichtheimia corymbifera = assay: Antifungal activity against Absidia corymbifera by EUCAST method; assay type: functional
Absidia = assay: Antifungal activity against Absidia species by EUCAST method; assay type: functional
[4] = Antifungal activity against Rhizopus microsporus var. oligosporus by EUCAST method; assay type: functional; procedure, shortened: as §5
Rhizopus arrhizus = assay: Antifungal activity against Rhizopus oryzae by EUCAST method; assay type: functional; procedure, shortened: as §5
Rhizopus = assay: Antifungal activity against Rhizopus species by EUCAST method; assay type: functional; procedure, shortened: as §5
Mucor hiemalis = assay: Antifungal activity against Mucor hiemalis by EUCAST method; assay type: functional
Mucor = assay: Antifungal activity against Mucor species by EUCAST method; assay type: functional
Cunninghamella = assay: Antifungal activity against Cunninghamella species by EUCAST method; assay type: functional
Scedosporium apiospermum = assay: Antifungal activity against Scedosporium apiospermum by EUCAST method; assay type: functional; procedure, shortened: as §5
Talaromyces marneffei = assay: Antifungal activity against Penicillium marneffei by EUCAST method; assay type: functional
Penicillium sp. = assay: Antifungal activity against Penicillium species by EUCAST method; assay type: functional
Fusarium solani = assay: Antifungal activity against Fusarium solani by EUCAST method; assay type: functional
Fusarium oxysporum = assay: Antifungal activity against Fusarium oxysporum by EUCAST method; assay type: functional
Sporothrix schenckii = assay: Antifungal activity against Sporothrix schenckii by EUCAST method; assay type: functional; procedure, shortened: as §5
Curvularia lunata = assay: Antifungal activity against Curvularia lunata by EUCAST method; assay type: functional; procedure, shortened: as §1
Curvularia australiensis = assay: Antifungal activity against Bipolaris australiensis by EUCAST method; assay type: functional; procedure, shortened: as §1
[5] = Antifungal activity against Rhinocladiella aquaspersa by EUCAST method; assay type: functional; procedure, shortened: as §1

## CC[C@@H]([C@H](C)O)n1ncn(-c2ccc(N3CCN(c4ccc(OC[C@@H]5CO[C@@](Cn6cncn6)(c6ccc(F)cc6F)C5)cc4)CC3)cc2)c1=O [POSACONAZOLE]
[1]
  MFC: 0.125 µg/mL (≈ 0.178 µM)
Candida albicans
  MIC: 0.14 µg/mL (≈ 0.2 µM)
Nakaseomyces glabratus
  MIC: 1.58 µg/mL (≈ 2.25 µM)
Candida parapsilosis
  MIC: 0.05 µg/mL (≈ 0.0713 µM)
Pichia kudriavzevii
  MIC: 0.68 µg/mL (≈ 0.97 µM)
Clavispora lusitaniae
  MIC: 0.06 µg/mL (≈ 0.0856 µM)
Candida tropicalis
  MIC: 0.12 µg/mL (≈ 0.171 µM)
[2]
  MIC: 0.45 µg/mL (≈ 0.642 µM)
Saccharomyces cerevisiae
  MIC: 0.66 µg/mL (≈ 0.942 µM)
[3]
  MIC: 0.14 µg/mL (≈ 0.2 µM)
Cryptococcus gattii
  MIC: 0.06 µg/mL (≈ 0.0856 µM)
Trichosporon inkin
  MIC: 0.28 µg/mL (≈ 0.4 µM)
Trichosporon asahii
  MIC: 6 µg/mL (≈ 8.56 µM)
Geotrichum candidum
  MIC: 0.37 µg/mL (≈ 0.528 µM)
Aspergillus fumigatus
  MIC: 0.37 µg/mL (≈ 0.528 µM)
Aspergillus terreus
  MIC: 0.19 µg/mL (≈ 0.271 µM)
Aspergillus flavus
  MIC: 0.21 µg/mL (≈ 0.3 µM)
Aspergillus niger
  MIC: 0.26 µg/mL (≈ 0.371 µM)
Rhizomucor
  MIC: 2.23 µg/mL (≈ 3.18 µM)
Lichtheimia corymbifera
  MIC: 0.29 µg/mL (≈ 0.414 µM)
Absidia
  MIC: 0.33 µg/mL (≈ 0.471 µM)
[4]
  MIC: 5.33 µg/mL (≈ 7.61 µM)
Rhizopus arrhizus
  MIC: 1.89 µg/mL (≈ 2.7 µM)
Rhizopus
  MIC: 0.78 µg/mL (≈ 1.11 µM)
Mucor hiemalis
  MIC: 1.33 µg/mL (≈ 1.9 µM)
Mucor
  MIC: 0.72 µg/mL (≈ 1.03 µM)
Cunninghamella
  MIC: 2 µg/mL (≈ 2.85 µM)
Scedosporium apiospermum
  MIC: 1 µg/mL (≈ 1.43 µM)
Talaromyces marneffei
  MIC: 0.06 µg/mL (≈ 0.0856 µM)
Penicillium sp.
  MIC: 0.05 µg/mL (≈ 0.0713 µM)
Fusarium solani
  MIC: 1 µg/mL (≈ 1.43 µM)
Fusarium oxysporum
  MIC: 0.12 µg/mL (≈ 0.171 µM)
Sporothrix schenckii
  MIC: 0.25 µg/mL (≈ 0.357 µM)
Curvularia lunata
  MIC: 0.25 µg/mL (≈ 0.357 µM)
Curvularia australiensis
  MIC: 0.12 µg/mL (≈ 0.171 µM)
[5]
  MIC: 0.06 µg/mL (≈ 0.0856 µM)
